AI-2 QS modul = Vibrio harveyi AI-2 quorum sensing modulation. activity change, % at 7.5 µM. hit rate 0.4% among 300,000. Vibrio harveyi JMH597 AI-2 luminescence/OD600 ratio, 9 h; stronger effect = lower value; strain lacks LuxN and CqsS sensors; 0 = neutral-control median. AID 2094; in the data active = activity change below about -75%, passing the limit was not always enough;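 note: luminescence divided by OD600 gain over 9 h not by final OD600 alone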
MC4R ag barr = agonists of human melanocortin 4 receptor (MC4R) beta-arrestin. P32245. U2OS MC4R beta-arrestin complementation, luminescence; percent of melanotan II response, DMSO zero. activation, % at 8.9 µM. hit rate 0.98% among 360,000. AID 540308;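 active = activation above a per-plate cutoff, the mean activation of sample wells on that plate plus 3 SD, cut at about 8% in these data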
MC4R antagonist = human MC4R antagonism in cAMP assay. hit rate 0.48% among 360,000. AID 540295. MC4R-expressing cells, MTII-stimulated cAMP, LANCE TR-FRET. inhibition, % at 6.5 µM. P32245;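 active = inhibition above its plate's cutoff, the mean of tested wells on that plate plus 3 SD, cut at about 29% in these data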
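Material: human MC4R-expressing U2OS cells. Probe or stimulus: Melanotan II challenge. Dosing: 6.5 µM single dose. Times: 30-min compound, 1-h challenge, 1-h detection, room temperature. Technique: TR-FRET with Eu-cAMP and labeled anti-cAMP, 671 nm. Replication: singlicate.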
NTR1 ag = agonists of human neurotensin receptor NTR1. P30989. NTR1-U2OS beta-arrestin-GFP spot imaging, agonist mode. activation, % at 20 µM. hit rate 0.17% among 330,000. AID 493036;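 active = activation at or above 40% of the spot to cytoplasm intensity ratio, with at least 20 cells analyzed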
Target sequence (P30989 whole entry, looked up): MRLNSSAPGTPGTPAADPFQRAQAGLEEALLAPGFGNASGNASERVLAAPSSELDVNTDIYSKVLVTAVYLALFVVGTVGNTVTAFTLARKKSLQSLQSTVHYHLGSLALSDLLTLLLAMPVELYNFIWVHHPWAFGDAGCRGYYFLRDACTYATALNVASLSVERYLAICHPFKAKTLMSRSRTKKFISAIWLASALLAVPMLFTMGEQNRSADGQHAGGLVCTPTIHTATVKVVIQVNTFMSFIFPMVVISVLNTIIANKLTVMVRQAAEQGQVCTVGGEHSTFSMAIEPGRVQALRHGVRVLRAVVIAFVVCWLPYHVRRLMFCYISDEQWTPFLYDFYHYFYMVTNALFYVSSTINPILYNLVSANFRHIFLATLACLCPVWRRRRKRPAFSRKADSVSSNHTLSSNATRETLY
NTR1 ag conf = NTR1 (human) agonism, confirmed. shares compounds with NTR1 ag. NTR1-U2OS beta-arrestin-GFP translocation imaging. activation, % at 20 µM. hit rate 38% among 480;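 active = mean activation at 20 µM of at least 40%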
A number is an active result; – = inactive; · = no result given. Shown are actives, neighbours in structure and some others; about 1.8% of the full set was active somewhere.

SMILES | AI-2 QS modul | MC4R ag barr | MC4R antagonist | NTR1 ag | NTR1 ag conf
CC1CCN(C(=O)CN2C(=O)C(=O)N(C(C)C)C2=O)c2ccccc2S1 (stereo not given) | · | – | – | – | ·
CSc1ncccc1C(=O)Nc1cccc(S(=O)(=O)N2CCCCCC2)c1 | · | – | – | – | ·
O=c1[nH]c(=O)n(Cc2ccco2)c2c1C(C(F)(F)F)(C(F)(F)F)N=C(CCC1CCCCC1)N2 | – | – | – | 46 | –
Cc1ccc(-n2ncc3c(N4CCN(c5ccccc5)CC4)ncnc32)c(C)c1 | – | – | – | 62 | 61
O=[N+]([O-])c1cc2c(cc1/C=N\NS(=O)(=O)c1ccccc1)OCO2 | – | – | – | – | ·
COc1ccc(-c2cc(C(=O)Nc3c(C)n(C)n(-c4ccccc4)c3=O)c3ccccc3n2)c(OC)c1 | – | – | – | – | ·
O=C(/C=C/c1cccc(Cl)c1)c1nc2ccccc2[nH]1 | – | – | – | 42 | 72
c1ccc(CN2CCC(Nc3nc(-c4ccccc4)nc4ccccc34)CC2)cc1 | – | – | – | 42 | 42
CC1CCC(NC(=O)c2cc(C3CC3)nn2-c2ccccc2)CC1 (stereo not given) | · | – | – | – | ·
O=C(NCc1ccccc1)C1CCC(CNS(=O)(=O)c2cccs2)CC1 (stereo not given) | – | – | – | 42 | –
CC1(C)CC(=O)C(=Cc2cn(-c3ccccc3)nc2-c2ccccc2)C(=O)C1 | – | – | – | 71 | 65
CN(CC(=O)Nc1c(Cl)cccc1Cl)C(=O)CCC1CCCC1 | – | – | – | – | ·
COc1ccc2sc(-c3ccc(S(C)(=O)=O)cc3)c(C#CCO)c2c1 | · | – | – | 57 | 57
CC(=O)OCCCNc1cc(Sc2ccc(C)cc2)c2nonc2c1[N+](=O)[O-] | – | – | – | 67 | 86
Cc1cccc2nc(-c3ccco3)c(Nc3ccccc3)n12 | – | – | – | – | ·
Cc1ccc(Sc2c([N+](=O)[O-])c(=O)n(C)c3ccccc23)cc1 | – | – | – | 67 | 73
COc1cccc(S(=O)(=O)NCc2ccc(C(=O)N3CCN(C)CC3)cc2)c1 | – | – | – | – | ·
COc1cc(SC)ccc1C(=O)NNC(=O)c1cc(C)oc1C | – | – | – | – | ·
C=C(C)COc1ccc(-c2nc(N)nc(C(F)(F)F)c2-c2ccc(OC)cc2)c(O)c1 | – | – | – | 41 | –
Cc1ccccc1-n1c(=O)[nH]c(=O)c2c(N)c(C(=O)c3ccc(Cl)cc3)sc21 | – | – | – | 40 | –
COC(=O)C(=Cc1ccc(OCc2ccc([N+](=O)[O-])cc2)c(OC)c1)C(=O)OC | – | – | – | 45 | 75
Cn1c(/C(C#N)=C(\O)CN2CCN(Cc3ccccc3)CC2)nc2ccccc21 | – | – | – | – | ·
CC1=NOC(=O)/C1=C\c1ccc(-c2ccc(Cl)cc2Cl)o1 | – | – | – | 80 | –
Cc1c(C)n(Cc2ccccc2)c2ncnc(Cl)c12 | – | – | – | – | ·
O=C(CN1C(=O)C2CCCCC2C1=O)OCC(=O)c1ccc(F)cc1 (stereo not given) | · | – | – | – | ·
SMILES | AI-2 QS modul | MC4R ag barr | MC4R antagonist | NTR1 ag | NTR1 ag conf
O=[N+]([O-])c1cc(NS(=O)(=O)c2ccc(Cl)nc2)ccc1Cl | – | – | – | – | ·
COc1ccc(Cn2c(C3CCCCC3)nc3c(c(=O)c4ccccc4n3C)c2=O)cc1 | – | · | · | 43 | –
C(=C\c1nc(N2CCCCCC2)c2ccccc2n1)/c1ccccc1 | – | – | – | 42 | –
Cn1c(N)c(C(=O)COC(=O)c2cc(C3CC3)nc3ccccc23)c(=O)n(Cc2ccccc2)c1=O | – | – | – | 40 | –
CCOC(=O)/C(=C\c1cccc(O)c1)c1nc2sc(C)c(C)c2c(=O)[nH]1 | – | – | – | 43 | 51
Cc1cccc(CC(=O)NCC(=O)NCc2cc(=O)n(C)c(=O)n2C)c1 | – | – | – | – | ·
COc1ccc(OC)c(-c2c3c([nH]c(=S)c2C#N)CCCC3)c1 | – | – | – | – | ·
O=C(N=C1SC2CS(=O)(=O)CC2N1c1ccc(F)cc1)C1CC1 (stereo not given) | – | – | – | – | ·
O=C(CCCCCN1C(=O)c2cccc([N+](=O)[O-])c2C1=O)NCCc1ccccc1 | · | – | – | · | ·
COc1ccc(S(=O)(=O)Oc2ccc3c(c2)O/C(=C\c2cccnc2)C3=O)cc1 | – | – | – | 43 | –
CCc1ccccc1NC(=O)Cn1nnc(C(=O)NCc2cccc(OC)c2)c1N | – | – | – | – | ·
CCN(C(=O)c1ccc2c(Cl)c3c(nc2c1)CCC3)c1ccc(C)c(C)c1 | – | – | – | 45 | –
CCC(C)Sc1cccc(-c2nc3ccccn3c2NCc2ccccc2)c1 (stereo not given) | · | – | – | 40 | –
O=C(COC(=O)Cc1ccc(S(=O)(=O)N2CCOCC2)s1)Nc1ccc([N+](=O)[O-])cc1 | · | – | – | – | ·
COc1cc2ccccc2ccc1=NO | · | – | – | · | ·
CCc1ccc(S(=O)(=O)Nc2ccccn2)cc1 | · | – | – | – | ·
O=C(NC(=S)Nc1nc(-c2ccc(Br)cc2)cs1)c1ccco1 | – | – | – | – | ·
CCCCCc1cc(=O)oc2c(C(CCN3CCCCC3)c3ccc(OC)cc3)c(OC)cc(OC)c12 (stereo not given) | – | – | – | 48 | 61
COc1ccc(S(=O)(=O)N2CCC(C(=O)N[C@@H](C)C(=O)NCc3ccncc3)CC2)cc1 | – | – | – | – | ·
O=C1/C(=C/c2cccnc2)Oc2cc(OS(=O)(=O)c3ccccc3)ccc21 | – | – | – | 42 | –
CCOc1c2ccccc2nn1CCO | · | – | – | – | ·
C[C@@H]1CN(S(=O)(=O)C(C)(C)C)[C@H](CCO)/C1=C\c1ccccc1 | · | – | – | · | ·
Cn1ccnc1Sc1cc(NCCCO)c([N+](=O)[O-])c2nonc12 | – | – | – | 45 | 72
O=C(Nc1ccc(F)cc1)Nc1ccc(S(=O)(=O)N2CCCC2)cc1 | · | – | – | – | ·
O=C1C2CCCN2C(c2ccc(F)cc2)N1c1ccc(Cl)cc1 (stereo not given) | – | – | – | – | ·
COc1cc(Cl)c(C)cc1NC(=O)COc1ccccc1[N+](=O)[O-] | – | – | – | – | ·
COc1ccc(OC)c(NS(=O)(=O)c2c(C(=O)N3CCCCCC3)c(C)n(C)c2C)c1 | – | – | – | – | ·
CC(=O)c1ccc(OC(C)c2nc3ccccc3s2)cc1 (stereo not given) | – | – | – | – | ·
CCCCCc1cc(=O)oc2c(C(CCN3CCCC3)c3ccc(N(C)C)cc3)c(OC)cc(OC)c12 (stereo not given) | – | – | – | 53 | –
CCOc1c(OC(C)=O)ccc(/C=C/c2ccc3cccc(OC)c3n2)c1[N+](=O)[O-] | – | – | – | 42 | –

Source: PubChem BioAssay (several laboratories)
